# Data reported in ChEMBL document CHEMBL4311932, “Novel zafirlukast derivatives exhibit selective antibacterial activity against Porphyromonas gingivalis” (Medchemcomm, 2019).
# Calls of active or inactive are those of the source. No cut-off for these calls is given here.
# How the values were obtained:
# Porphyromonas gingivalis [1] = test: Antibacterial activity against Porphyromonas gingivalis 381 assessed as bacterial growth inhibition at 10 uM measured after 2 hrs in anaerobic condition by WST1 assay relative to control; type: functional; conditions: Porphyromonas gingivalis, 381, 2 h; read-out: GI
# In short: (§1)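 P. gingivalis 381 was grown anaerobically in BHI with 5 µg/mL hemin and 1 µg/mL menadione to log phase (3-4 h). Cultures at 10^6/well in 90 µL broth were exposed for 2 h, then given WST-1 for another 2 h. A450 was read with a 600 nm reference. % growth inhibition was taken against medium-only control, using DMSO vehicle and tetracycline 1 µg/mL as comparators.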
# Porphyromonas gingivalis [2] = test: Antibacterial activity against Porphyromonas gingivalis 381 assessed as bacterial growth inhibition at 100 uM measured after 2 hrs in anaerobic condition by WST1 assay relative to control; type: functional; conditions: Porphyromonas gingivalis, 381, 2 h; read-out: GI; in short: as §1
# Porphyromonas gingivalis [3] = test: Antibacterial activity against Porphyromonas gingivalis 381 assessed as bacterial growth inhibition at 2.25 uM measured after 2 hrs in anaerobic condition by WST1 assay; type: functional, organism-based
# Porphyromonas gingivalis [4] = test: Antibacterial activity against Porphyromonas gingivalis 381 assessed as bacterial growth inhibition at 25 to 50 uM measured after 2 hrs in anaerobic condition by WST1 assay; type: functional, organism-based
# Porphyromonas gingivalis [5] = test: Bactericidal activity against Porphyromonas gingivalis 381 at 25 to 50 uM treated for 24 hrs and measured after 7 days incubation in anaerobic condition […]; type: functional, organism-based
# In short: (§2)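 Viable-count assay on P. gingivalis 381 (10^6/well) grown anaerobically. Cultures were exposed for 24 h to agents dissolved in DMSO. 50 µL of 1:400 dilutions were spread on blood agar, and CFU/mL was counted after 7 days anaerobic incubation. Controls were medium or DMSO (negative) and tetracycline 2.25 µM (positive).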
# Fusobacterium nucleatum = test: Antibacterial activity against Fusobacterium nucleatum ATCC 25586 assessed as bacterial growth inhibition at 1 to 100 uM after 2 hrs in anaerobic condition by WST1 assay relative to control; type: functional
# In short: (§3)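 Log-phase cultures (3-4 h in BHI broth after overnight growth) were plated at 10^6 bacteria/well in 90 µL and treated for 2 h. WST-1 was then added for a further 2 h incubation, aerobic for S. sanguinis and anaerobic for the others, at 37 °C. A450 was read against a 600 nm reference. % inhibition = 100 × [OD(medium control) − OD(treated)]/OD(control). Compounds were dissolved in DMSO.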
# Streptococcus sanguinis = test: Antibacterial activity against Streptococcus sanguinis ATCC 10556 assessed as bacterial growth inhibition at 1 to 100 uM after 2 hrs in aerobic condition by WST1 assay relative to control; type: functional; in short: as §3
# [6] = Induction of apoptosis in hTERT-immortalized human OKF6 cells assessed as viable cells at 1 to 10 uM after 24 hrs by AnnexinV-FITC/propidium iodide staining based flow cytometry analysis relative to control; conditions: read-out: Activity
# In short: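 After 24 h treatment of OKF6/hTERT cells, adherent cells (trypsinized) were pooled with cells recovered from supernatants and washed in PBS. They were stained with FITC-Annexin V plus propidium iodide for 15 min at room temperature. At least 10,000 events were acquired per sample (excitation 488 nm, emission 530 nm), with viable, apoptotic and necrotic fractions reported against DMSO.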
# Veillonella parvula = test: Antibacterial activity against Veillonella parvula ATCC 10790 assessed as bacterial growth inhibition at 1 to 100 uM after 2 hrs in anaerobic condition by WST1 assay; type: functional, organism-based; in short: as §3
# [7] = Cytotoxicity against hTERT-immortalized human OKF6 cells assessed as cell death at 1 to 10 uM after 24 hrs by tryphan blue staining based assay
# In short: (§4)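 OKF6/hTERT keratinocytes were grown in Ker-SFM with 25 µg/mL bovine pituitary extract and 0.2 ng/mL EGF at 37 °C, 5% CO2. Cells were seeded overnight at 10^5/well and exposed for 24 h to 1 or 10 µM in DMSO. Cells were then trypsinized, washed, mixed 1:1 with trypan blue and counted automatically for % live/dead. Two independent experiments were run in duplicate.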
# Porphyromonas gingivalis [8] = test: Antibacterial activity against Porphyromonas gingivalis 381 assessed as bacterial growth inhibition at 1 uM measured after 2 hrs in anaerobic condition by WST1 assay relative to control; type: functional; conditions: Porphyromonas gingivalis, 381, 2 h; read-out: GI; in short: as §1
# [9] = Cytotoxicity against hTERT-immortalized human OKF6 cells assessed as reduction in cell viability after 24 hrs by tryphan blue staining based assay; conditions: OKF6, 24 h
# In short: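 OKF6/hTERT cells at 10^5/well in Ker-SFM were exposed for 24 h to 0, 1, 2.5, 5, 10, 15, 20, 25, 50 and 100 µM in DMSO. Viability was counted by trypan blue exclusion on an automated counter, in triplicate. IC50 was derived from a fitted concentration-response curve.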
# [10] = Cytotoxicity against hTERT-immortalized human OKF6 cells assessed as cell viability at 1 uM after 24 hrs by tryphan blue staining based assay relative to control; conditions: read-out: Activity; in short: as §4
# [11] = test system: Aggregatibacter actinomycetemcomitans; test: Antibacterial activity against Aggregatibacter actinomycetemcomitans JP2 assessed as bacterial growth inhibition at 1 to 100 uM after 2 hrs in anaerobic condition by WST1 assay; type: functional, organism-based; in short: as §3
# Actinomyces naeslundii = test: Antibacterial activity against Actinomyces naeslundii ATCC 49340 assessed as bacterial growth inhibition at 1 to 100 uM after 2 hrs in anaerobic condition by WST1 assay; type: functional, organism-based; in short: as §3
# Porphyromonas gingivalis [12] = test: Bactericidal activity against Porphyromonas gingivalis 381 at 10 uM treated for 24 hrs and measured after 7 days incubation in anaerobic condition by CFU counting relative to control; conditions: read-out: GI
# Porphyromonas gingivalis [13] = test: Bactericidal activity against Porphyromonas gingivalis 381 at 100 uM treated for 24 hrs and measured after 7 days incubation in anaerobic condition […]; type: functional, organism-based; in short: as §2
# Porphyromonas gingivalis [14] = test: Bactericidal activity against Porphyromonas gingivalis 381 at 1 uM treated for 24 hrs and measured after 7 days incubation in anaerobic condition by WST1 assay relative to control; type: functional; conditions: in the assay text read “by CFU counting” for “by WST1 assay”, read-out: GI; in short: as §2
smiles,measurement,setting,value
Cc1ccccc1S(=O)(=O)NC(=O)c1ccc(Cc2c[nH]c3ccccc23)cc1,inhibition of growth at 10 µM,Porphyromonas gingivalis [1],90%
same,inhibition of growth at 100 µM,Porphyromonas gingivalis [2],100%
CN(C)[C@@H]1C(O)=C(C(N)=O)C(=O)[C@@]2(O)C(O)=C3C(=O)c4c(O)cccc4[C@@](C)(O)[C@H]3C[C@@H]12,growth inhibition (GI),Porphyromonas gingivalis [3],Active
COc1ccc(Cc2c[nH]c3ccccc23)cc1C(=O)NS(=O)(=O)c1ccccc1C,inhibition of growth at 10 µM,Porphyromonas gingivalis [1],80%
same,inhibition of growth at 100 µM,Porphyromonas gingivalis [2],100%
COc1cc(C(=O)NS(=O)(=O)c2ccccc2C)ccc1Cc1cn(C)c2ccc(NC(=O)OC3CCCC3)cc12,growth inhibition (GI),Porphyromonas gingivalis [4],Active
same,Activity,Porphyromonas gingivalis [5],Active
COc1ccc(Cc2cn(C)c3ccccc23)cc1C(=O)NS(=O)(=O)c1ccccc1C,inhibition (INH),Fusobacterium nucleatum,20%
same,inhibition of growth at 10 µM,Porphyromonas gingivalis [1],90 to 100%
same,inhibition (INH),Streptococcus sanguinis,20%
same,"viability at 24 h, up to 10 µM",[6],50 to 70%
same,inhibition,Veillonella parvula,inactive
same,Activity,[7],Toxic
same,inhibition of growth at 1 µM,Porphyromonas gingivalis [8],15 to 40%
same,inhibition of growth at 100 µM,Porphyromonas gingivalis [2],100%
same,IC50,[9],16 µM
same,"viability at 24 h, 1 µM",[10],70 to 90%
same,inhibition,[11],inactive
same,growth inhibition (GI),Actinomyces naeslundii,inactive
COc1ccc(Cc2cn(C)c3ccccc23)cc1C(=O)NS(=O)(=O)c1ccccc1,inhibition of growth at 10 µM,Porphyromonas gingivalis [1],90 to 100%
same,inhibition of growth at 100 µM,Porphyromonas gingivalis [2],100%
COc1ccc(Cc2cn(C)c3ccc([N+](=O)[O-])cc23)cc1C(=O)NS(=O)(=O)c1ccccc1,inhibition of growth at 10 µM,Porphyromonas gingivalis [12],100%
same,inhibition (INH),Fusobacterium nucleatum,20%
same,inhibition of growth at 10 µM,Porphyromonas gingivalis [1],90 to 100%
same,inhibition (INH),Streptococcus sanguinis,20%
same,Activity,Porphyromonas gingivalis [13],Active
same,"viability at 24 h, up to 10 µM",[6],50 to 70%
same,inhibition,Veillonella parvula,inactive
same,inhibition of growth at 1 µM,Porphyromonas gingivalis [14],60%
same,Activity,[7],Non-Toxic
same,inhibition of growth at 1 µM,Porphyromonas gingivalis [8],15 to 40%
same,inhibition of growth at 100 µM,Porphyromonas gingivalis [2],100%
same,IC50,[9],54 µM
same,"viability at 24 h, 1 µM",[10],70 to 90%
same,inhibition,[11],inactive
same,growth inhibition (GI),Actinomyces naeslundii,inactive
COc1cc(C(=O)NS(=O)(=O)c2ccccc2)ccc1Cc1cn(C)c2ccccc12,inhibition of growth at 100 µM,Porphyromonas gingivalis [2],60%
COc1ccc(Cc2cn(C)c3ccc([N+](=O)[O-])cc23)cc1C(=O)NS(=O)(=O)c1ccccc1C,inhibition (INH),Fusobacterium nucleatum,20%
same,inhibition of growth at 10 µM,Porphyromonas gingivalis [1],90 to 100%
same,inhibition (INH),Streptococcus sanguinis,20%
same,Activity,Porphyromonas gingivalis [13],Active
same,"viability at 24 h, up to 10 µM",[6],50 to 70%
same,inhibition,Veillonella parvula,inactive
same,Activity,[7],Toxic
same,inhibition of growth at 1 µM,Porphyromonas gingivalis [8],15 to 40%
same,inhibition of growth at 100 µM,Porphyromonas gingivalis [2],100%
same,IC50,[9],230 µM
same,"viability at 24 h, 1 µM",[10],70 to 90%
same,inhibition,[11],inactive
same,inhibition,Actinomyces naeslundii,inactive
O=C(NS(=O)(=O)c1ccccc1)c1ccc(Cc2c[nH]c3ccccc23)cc1,inhibition of growth at 10 µM,Porphyromonas gingivalis [1],40%
same,inhibition of growth at 100 µM,Porphyromonas gingivalis [2],100%
Cn1cc(Cc2ccc(C(=O)NS(=O)(=O)c3ccccc3)cc2)c2ccccc21,inhibition of growth at 10 µM,Porphyromonas gingivalis [1],90 to 100%
same,inhibition of growth at 100 µM,Porphyromonas gingivalis [2],100%
COc1cc(C(=O)NS(=O)(=O)c2ccccc2C)ccc1Cc1cn(C)c2ccccc12,inhibition of growth at 100 µM,Porphyromonas gingivalis [2],60%
COc1ccc(Cc2c[nH]c3ccccc23)cc1C(=O)NS(=O)(=O)c1ccccc1,inhibition of growth at 10 µM,Porphyromonas gingivalis [1],40%
same,inhibition of growth at 100 µM,Porphyromonas gingivalis [2],100%
